The values that follow come from ChEMBL document CHEMBL5154683, “A 5-FU Precursor Designed to Evade Anabolic and Catabolic Drug Pathways and Activated by Pd Chemistry In Vitro and In Vivo” (J Med Chem, 2022).

Series [1] can be described thus: Tmax in male Wistar Han rat at 1000 mg/kg, po administered as single dose measured upto 24 hrs. Type of series: ADME, organism-based. Particulars: in vivo. Summed up: (§1)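 Single oral dose 1000 mg/kg in male and female rats, dosing volume 10 mL/kg (n = 6); animals observed 14 days with clinical checks, functional/neurobehavioral tests and body weight, necropsy on d15; exposure parameters from the toxicokinetic arm of this study.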

Series [2] can be described thus: AUC (0 to infinity) in male Wistar Han rat at 1 mg/kg, iv administered as single dose measured upto 24 hrs. Type of series: ADME, organism-based. Set-up: time < 24 hrs, dose 1 mg/kg, route iv. Particulars: in vivo. The procedure, abridged: (§2)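 Male jugular-vein-cannulated Wistar Han rats, 263–319 g, single dose. IV: 1 mg/kg as 2 mL/kg of 0.5 mg/mL in 5% DMSO/95% HPCD (20% w/v), not fasted. PO: 10 mg/kg as 5 mL/kg of 2 mg/mL suspension in 5% DMSO/95% tween 80/HPCD vehicle, fasted overnight. Serial cannula blood sampling 0.083/0.25–24 h (n = 3/route); parent quantified by QToF against calibration curve.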

Series [3] in a line: Toxicity in female Wistar Han rat assessed as abnormal morphological changes in organs at 1000 mg/kg, po administered as single dose measured after 15 days. Format: organism-based. The note with it: in vivo, 360 h, time 15 day. The procedure, abridged: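 Single oral dose of 1000 mg/kg in 10 mL/kg to male and female rats (n = 6), then 14 days of observation. Mortality and morbidity checked twice daily, with clinical observations and functional/neurobehavioral tests. Body weight recorded d1, d2, d5, d8, d11 and d14. Gross necropsy on d15.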

Series [4] is described as follows: Stability in human hepatocytes assessed as parent compound remaining at 10 uM measured after 60 mins by UPLC analysis. Format: ADME, cell-based, Hepatocyte. The note with it: read-out: Stability. The procedure, abridged:
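Cryopreserved male Sprague–Dawley rat or male human hepatocytes (0.5 × 10⁶ cells/mL) in Leibovitz buffer with 10 μM compound, 37 °C, shaken 700 rpm, 60 min. Samples at 0 and 60 min quenched 1:1 with ice-cold acetonitrile; supernatant analyzed by UPLC–QToF MS (positive ion). Hepatocyte-only and buffer-only negatives; verapamil and 7-hydroxycoumarin as viability controls.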

Series [5] in a line: Plasma protein binding in rat at 5 uM. Particulars: read-out: PPB (converted). Format: ADME, cell-free. Summed up: (§3)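 Binding of compound at 5 μM measured in rat and human plasma, with compound recovery determined; n = 3.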
Series [6] is described as follows: AUC (0 to infinity) in female Wistar Han rat at 1000 mg/kg, po administered as single dose measured upto 24 hrs. Type of series: ADME, organism-based. The note with it: in vivo. Set-up: time < 24 hrs, dose 1000 mg/kg, route po. Summed up:
as §1

The nature of series [7]: Drug distribution in brain of BALB/c mouse xenografted with human HCT-116 cells at 75 to 150 mg/kg, po administered for 7 days. Format: ADME, organism-based. Particulars: in vivo, 168 h, dose 75-150 mg/kg, time 7 day. On the technique in general: Xenograft models place foreign cells or tissue in a host animal.
Series [8] can be described thus: AUC (0 to infinity) in maleWistar Han rat at 1000 mg/kg, po administered as single dose measured upto 24 hrs. Type of series: ADME, organism-based. Details: time < 24 hrs, dose 1000 mg/kg, route po. The note with it: male, Wistar Han, in vivo. Summed up:
as §1

Series [9] is described as follows: Oral bioavailability in Wistar Han rat at 10 mg/kg administered as single dose measured upto 24 hrs. Type of series: ADME, organism-based. Particulars: in vivo. Summed up: as §2
Series [10] concerns HCT-116. Nature of the series: Antiproliferative activity against human HCT-116 cells assessed as reduction in cell viability measured after 5 days by PrestoBlue reagent based assay. The note with it: HCT-116, 120 h. Type of series: functional. Summed up:
(§4)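 Cells in 10% FBS, 2 mM L-glutamine media at 37 °C, 5% CO₂ (HCT116 in McCoy's 5A, BxPC-3 in RPMI). Seeded at 3000 (HCT116) or 2500 (BxPC-3) cells/well and grown 48 h. Medium then replaced with drug-containing medium, 0.1% DMSO, for 5 d. PrestoBlue 10% v/v added for 1 h, fluorescence read ex 540/em 590 nm. Normalised to DMSO-only wells; sigmoidal variable-slope fit; n = 3.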

Series [11] in a line: Apparent permeability across basolateral to apical side in human Caco-2 cells at 10 uM measured after 120 mins by LC-MS/MS analysis. Type of series: ADME, cell-based. Summed up:
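Caco-2 cells (P40-60) seeded at 1 × 10⁵ cells/cm² on Transwells, used on day 20; rinsed and equilibrated 40 min in HBSS pH 7.4. Compound at 10 μM in HBSS, 1% v/v DMSO, added apically (A–B) or basolaterally (B–A); 120 min at 37 °C, 5% CO₂. Lucifer yellow monitored monolayer integrity; LC-MS/MS with eight-point calibration; recovery from C₀ and both compartments.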

Series [12] is described as follows: Plasma protein binding in rat assessed as compound recovery at 5 uM. Type of series: ADME, cell-free. Particulars: read-out: Drug recovery. Summed up:
as §3

Series [13] can be described thus: Mean residence time in female Wistar Han rat at 1000 mg/kg, po administered as single dose measured upto 24 hrs. Type of series: ADME, organism-based. The note with it: in vivo. The procedure, abridged: as §1
The subject of series [14] is BXPC-3. The experiment in a line: Antiproliferative activity against human BxPC-3 cells assessed as reduction in cell viability measured after 5 days by PrestoBlue reagent based assay. Type of series: functional. Particulars: BXPC-3, 120 h. Summed up:
as §4

Series [15] can be described thus: Metabolic stability in rat hepatocytes assessed as half life at 3 uM by LC-MS/MS analysis. Type of series: ADME, cell-based, Hepatocyte. Summed up:
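Suspended hepatocytes (0.5 × 10⁶ cells/mL) in Williams E medium with 2 mM L-glutamine and 25 mM HEPES at 37 °C, compound added with 0.25% v/v DMSO after preincubation; aliquots quenched into methanol with internal standard at time points, centrifuged, supernatant analyzed by LC-MS/MS; two control compounds included.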

Structures are written as SMILES.

For `C#CCOc1ncc(F)c(OCC#C)n1`, the time of peak concentration (Tmax) (in general, the time from dosing to the highest level) in [1] amounted to 1 h. In addition, the AUC(0-inf) (as a rule, the area under the concentration-time curve extrapolated to infinity) is 0.33 µg·h/mL in [2], 1470 µg·h/mL in series [6] and 2610 µg·h/mL in [8]. The Activity result in [3] is on record as “Non-Toxic”. The remaining at 1 h, 10 µM in series [4] was more than 99%. In addition, in [5], the fraction unbound at 5 µM was 0.161. Besides, in series [7], the Drug uptake entry is “Active”. The F in [9] amounted to 187%. Besides, the EC50 in series [10] and in [14] was more than 100 µM throughout. The basolateral-to-apical permeability (Papp B→A) (usually how fast a substance crosses the layer from the basolateral side) at 2 h, 10 µM in series [11] was 38.8 ×10⁻⁶ cm/s. The recovery at 5 µM in series [12] was 94.8%. For the same molecule, the MRT (in general, the average time that molecules of a dose stay in the body) in [13] is 13.4 h. Also, the half-life – broadly, the time needed for the level to fall by half in the phase considered – at 3 µM in series [15] stood at 6.97 h.
